The test system of test [1] is Rattus norvegicus. Nature of the test: Ulcerogenicity was measured in stomach during the 3 week adjuvant arthritis test, no of animals with ulcers out of 8 animals tested at 0.16 mM/kg (58.2 mg) was reported. In kind it is functional. Summed up: (§1)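 Male Sprague-Dawley rats (200–230 g) were injected in the plantar tissue of one hind paw with 0.1 mL of 0.6% M. butyricum suspension in heavy mineral oil. Daily oral gavage began on the day of adjuvant injection and ran for the 21 days, with drug suspended in 1% gum tragacanth or a corn oil-water emulsion. At the end the rats were sacrificed and the small intestine and stomach were examined for ulcers. Results are given as animals with ulcers/animals tested.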

Test [2] concerns Rattus norvegicus. Nature of the test: Ulcerogenicity was measured in intestine during the 3 week adjuvant arthritis test, no of animals with ulcers out of 7 animals tested at 0.32 mM/kg (116.4 mg) was reported. It counts as functional. Summed up:
(§2)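 In the 21-day adjuvant arthritis model, male Sprague-Dawley rats (200–230 g) received an M. butyricum mineral-oil suspension into one hind paw. They were dosed daily by gavage from the day of injection. At the end of the study the rats were killed, and the small intestines were examined for ulcers. Results are given as the number of ulcerated animals over the number tested.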

Test [3] deals with Rattus norvegicus. The test is described as follows: Antiinflammatory efficacy is measured by the weight gain in rats during the 3 week adjuvant arthritis test at 0.32 mM/kg (116.4 mg). It counts as functional. Summed up:
(§3)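 Male Sprague-Dawley rats (200–230 g), eight per group, received 0.1 mL of 0.6% M. butyricum in heavy mineral oil (negative controls: mineral oil) into one hind-paw plantar tissue. Daily gavage in 1% gum tragacanth or corn oil-water emulsion began on the injection day, for 21 days. Weight gain is expressed as (treated − adjuvant control)/(negative control − adjuvant control) × 100.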

For test [4], the system named is Rattus norvegicus. Nature of the test: Antiinflammatory efficacy is measured by the weight gain in rats during the 3 week adjuvant arthritis test at 0.08 mM/kg (29.1 mg). It counts as functional. In a few lines:
(§4)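 Rats were adjuvant-injected (M. butyricum in mineral oil, one hind paw) or given a mineral-oil placebo. They were dosed by gavage daily for 21 days from the injection day, with vehicle only for both control groups, then weighed at the end. Weight gain % = (treated − adjuvant control)/(negative control − adjuvant control) × 100.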

Test [5] deals with Rattus norvegicus. The test is described as follows: Antiinflammatory efficacy is measured by the percent inhibition of paw volume during the 3 week adjuvant arthritis test at 0.005 mM/kg (1.82 mg). It counts as functional. In a few lines: (§5)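 Male Sprague-Dawley rats (200–230 g) were used in groups of eight. Each received 0.1 mL of 0.6% M. butyricum in heavy mineral oil into the plantar tissue of one hind paw. Daily oral gavage in 1% gum tragacanth or corn oil-water emulsion began on the injection day and ran 21 days. Total hind paw volume was measured by mercury displacement, and inhibition was taken versus vehicle-treated adjuvant controls.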

For test [6], the system named is Rattus norvegicus. The test is described as follows: Antiinflammatory efficacy is measured by the weight gain in rats during the 3 week adjuvant arthritis test at 0.02 mM/kg (7.28 mg). In kind it is functional. Summed up: as §4
Test [7] deals with Rattus norvegicus. Nature of the test: Antiinflammatory efficacy is measured by the weight gain in rats during the 3 week adjuvant arthritis test at 0.16 mM/kg (58.2 mg). In kind it is functional. Summed up: as §4
Test [8] concerns Rattus norvegicus. Nature of the test: The mean increase in paw volume was compared between drug treated groups and placebo to calculate the percent inhibition in rats at 0.02 mmol/kg by carrageenan Edema Assay; 30-39. In kind it is functional.
In test [9] the test system is Rattus norvegicus. Nature of the test: Antiinflammatory efficacy is measured by the percent inhibition of paw volume during the 3 week adjuvant arthritis test at 0.02 mM/kg (7.28 mg). In kind it is functional. In a few lines: as §5
The test system of test [10] is Rattus norvegicus. The test is described as follows: The percent inhibition was calculated from the average differences in hind paw volume between the adjuvant injected controls and the adjuvant-injected medicated rats at 0.08 mmol/kg; 60-69. In kind it is functional.
Test [11] deals with Rattus norvegicus. Nature of the test: Ulcerogenicity was measured in intestine during the 3 week adjuvant arthritis test, no of animals with ulcers out of 8 animals tested at 0.08 mM/kg (29.1 mg) was reported. In kind it is functional. Summed up: as §2
Test [12] relates to Rattus norvegicus. The test is described as follows: Ulcerogenicity was measured in stomach during the 3 week adjuvant arthritis test, no of animals with ulcers out of 7 animals tested at 0.32 mM/kg (116.4 mg) was reported. In kind it is functional. Summed up:
as §1

Test [13] is filed under the species Rattus norvegicus. Nature of the test: Effective Dose 50 is the amount of material required to elicit inflammatory effect in 50% of an animal population. In kind it is functional. In a few lines: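 In the 21-day adjuvant arthritis test in male Sprague-Dawley rats, daily gavage started on the day of M. butyricum injection. At the end, total hind paw volume was measured by mercury displacement. ED50 is the dose giving 50% inhibition of total hind paw volume change.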

Test [14] is filed under the species Mus musculus. Nature of the test: Effective Dose 50 is the amount of material required to elicit analgesic effect in 50% of an animal population.
In test [15] the test system is Rattus norvegicus. Nature of the test: Ulcerogenicity was measured in intestine during the 3 week adjuvant arthritis test.(animals with ulcers/animals in test) at 0.16 mM/kg (58.2 mg); 4/8. It counts as functional. Summed up: as §1
In test [16] the target is prostaglandin synthetase (Bos taurus). The test is described as follows: Inhibitory concentration against prostaglandin synthetase from bull seminal vesicles.
Test [17] concerns Rattus norvegicus. The test is described as follows: Ulcerogenicity was measured in stomach during the 3 week adjuvant arthritis test, no of animals with ulcers out of 8 animals tested at 0.08 mM/kg (29.1 mg) was reported. It counts as functional. Summed up:
as §1

Test [18] concerns Rattus norvegicus. Nature of the test: Antiinflammatory efficacy is measured by the percent inhibition of paw volume during the 3 week adjuvant arthritis test at 0.08 mM/kg (29.1 mg). In kind it is functional. In a few lines:
as §5

Test [19] concerns Rattus norvegicus. Nature of the test: Antiinflammatory efficacy is measured by the weight gain in rats during the 3 week adjuvant arthritis test at 0.005 mM/kg (1.82 mg). In kind it is functional. Summed up: as §4
Test [20] concerns Rattus norvegicus. Nature of the test: Antiinflammatory efficacy is measured by the weight gain in rats during the 3 week adjuvant arthritis test at 0.55 mM/kg (113 mg). It counts as functional. In a few lines:
as §3

For test [21], the species on record is Rattus norvegicus. Nature of the test: Compound was evaluated for highest non-ulcerogenic dose (less than 50% ulcer incidence). In kind it is functional. The conditions noted are these: read-out: ED50. Summed up: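 Taken from the 21-day adjuvant arthritis test in male Sprague-Dawley rats dosed orally each day from the day of adjuvant injection. Small intestines and stomachs were examined for ulceration at the end. The value is the highest dose giving less than 50% ulcer incidence.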

Test [22] deals with Rattus norvegicus. The test is described as follows: Antiinflammatory efficacy is measured by the weight gain in rats during the 3 week adjuvant arthritis test at 0.278 mM/kg (57.2 mg). In kind it is functional. Summed up: as §3
Test [23] concerns Rattus norvegicus. The test is described as follows: Ulcerogenicity was measured in intestine during the 3 week adjuvant arthritis test.(animals with ulcers/animals in test) at 0.0014 mM/kg (0.50 mg). In kind it is functional. Summed up: as §1
Test [24] relates to Rattus norvegicus. Nature of the test: Antiinflammatory efficacy is measured by the weight gain in rats during the 3 week adjuvant arthritis test at 0.0014 mM/kg (0.50 mg). It counts as functional. In a few lines:
as §4

In test [25] the test system is Rattus norvegicus. Nature of the test: Antiinflammatory efficacy is measured by the weight gain in rats during the 3 week adjuvant arthritis test at 0.008 mM/kg (2.86 mg). In kind it is functional. In a few lines:
as §4

In test [26] the test system is Rattus norvegicus. Nature of the test: Antiinflammatory efficacy is measured by the percent inhibition of paw volume during the 3 week adjuvant arthritis test at 0.0014 mM/kg (0.50 mg). In kind it is functional. In a few lines: as §5
Test [27] concerns Rattus norvegicus. Nature of the test: Ulcerogenicity was measured in stomach during the 3 week adjuvant arthritis test.(animals with ulcers/animals in test) at 0.0014 mM/kg (0.50 mg). In kind it is functional. In a few lines:
as §1

For test [28], the system named is Rattus norvegicus. Nature of the test: Ulcerogenicity was measured in stomach during the 3 week adjuvant arthritis test.(animals with ulcers/animals in test) at 0.008 mM/kg (2.86 mg). It counts as functional. Summed up:
as §1

Test [29] has as its system Rattus norvegicus. Nature of the test: Antiinflammatory efficacy is measured by the weight gain in rats during the 3 week adjuvant arthritis test at 0.011 mM/kg (3.94 mg). It counts as functional. Summed up:
as §4

The subject of test [30] is Rattus norvegicus. The test is described as follows: Potency relative to phenylbutazone at 0.0014 mM/kg. In kind it is functional.
Test [31] relates to Rattus norvegicus. The test is described as follows: Ulcerogenicity was measured in intestine during the 3 week adjuvant arthritis test.(animals with ulcers/animals in test) at 0.008 mM/kg (2.86 mg). In kind it is functional. In a few lines:
as §1

SMILES strings stand for the structures.

What is called Inhibition is how much of the control response was suppressed. By ED50 is commonly meant the midpoint of the dose-response relation. Low values mean greater potency, high ones weaker potency. The IC50 is the concentration that inhibits the measured activity by half. Read a low IC50 as greater potency. On to `CC(CN1CCOCC1)c1cccc(C(=O)c2ccccc2)c1.Cl` (configuration not stated), for which the Ulcerogenic index in test [1] came to 2; in test [2], 7; in test [11], 5; in test [12], 1; in [15] it was 4; in [17], 0. Moreover, the Weight gain in test [3] turned out to be 46%; in test [4], 43%; in test [6] it was 10%; in test [7], 70%; in [19], 2%. Moreover, the Inhibition is reported as 49% in test [5]; 30% in [8]; 72% in test [9]; 60% in test [10]; 89% in [18]. For the same compound, the figures for the ED50 in test [13] and in test [14] were 5 µmol/kg and 8.4 mg/kg, respectively. The compound further had an IC50 in test [16] of 10 µM.

For `CC(C)Cc1ccc(C(C)C(=O)O)cc1` (configuration not stated) [IBUPROFEN], the Weight gain in test [20] is 18%; in test [22], 1%. The highest non-ulcerogenic dose in test [21] was 210 µmol/kg.

`COc1ccc2c(c1)c(CC(=O)O)c(C)n2C(=O)c1ccc(Cl)cc1` [INDOMETHACIN]: the Ulcerogenic index in test [23] is recorded as 3; in [27], 6; in test [28], 5; in test [31], 17. The Weight gain in test [24] was determined as 14%; in test [25], 48%; in [29] it was 38%. Further, the Inhibition in [26] is given as 63%. In test [30], this compound had a Potency of 20%. Besides, the highest non-ulcerogenic dose in test [21] is 0.4 µmol/kg.
